One data set has as its system MDA 468 cells. The conditions noted are these: ref [12], [13]; cited from earlier work.
A further data set has as its system MCF-7 cells. The conditions noted are these: ref [12], [13]; cited from earlier work.
For data set [1], the system named is P450 2W1, P450 1A1, or human liver microsomes. Briefly: GSH adduct formation from oxidation products. The data set is classed as in vitro ADME. As to conditions: 5 mM GSH, 100 μM substrate, LC-MS. The essentials: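 P450 2W1 or 1A1 in E. coli membranes, or human liver microsomes pooled from ten donors, at 0.50 μM with 100 μM substrate, 5 mM GSH and 4 μg mL−1 catalase. Incubated 12–15 h at 37 °C, stopped with 2 volumes CH3CN; supernatant analysed by ESI+ LC-MS.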

The target of data set [2] is T1, P450 2W1 (Homo sapiens, UniProt Q8TAV3).
T1 sequence (Q8TAV3 23-490): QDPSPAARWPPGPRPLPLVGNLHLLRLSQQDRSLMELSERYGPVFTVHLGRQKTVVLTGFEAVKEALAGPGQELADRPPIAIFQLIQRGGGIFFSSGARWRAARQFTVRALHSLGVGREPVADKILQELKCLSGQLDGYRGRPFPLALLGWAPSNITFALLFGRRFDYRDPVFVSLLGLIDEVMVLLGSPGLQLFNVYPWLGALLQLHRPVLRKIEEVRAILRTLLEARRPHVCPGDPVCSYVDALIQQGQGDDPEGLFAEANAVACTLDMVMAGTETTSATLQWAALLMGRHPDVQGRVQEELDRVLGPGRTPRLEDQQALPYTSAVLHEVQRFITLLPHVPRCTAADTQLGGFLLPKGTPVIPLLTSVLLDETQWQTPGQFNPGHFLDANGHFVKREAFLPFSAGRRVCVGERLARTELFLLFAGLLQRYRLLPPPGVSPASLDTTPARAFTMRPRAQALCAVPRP
Briefly: Preliminary incubation with P450 2W1, products by HPLC-UV. The data set is classed as in vitro ADME. As to conditions: recombinant human P450 2W1. The essentials: (§1)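 Recombinant human P450 at 0.3–0.8 μM, either in E. coli membranes or purified and reconstituted with 2-fold excess NADPH-P450 reductase plus 30 μM DLPC. Substrate 100 μM with NADPH-generating system in 0.10 M potassium phosphate, pH 7.4; 37 °C for 30–60 min. Extracted into 2 volumes CH2Cl2, residue taken up in CH3CN. Read by C18 HPLC with photodiode-array UV, acetonitrile/water gradient containing 0.5% formic acid.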

For the next data set, the system named is IGROV-1 cells. The conditions noted are these: ref [12], [13]; cited from earlier work.
The target of data set [3] is T1, P450 2W1. Briefly: Steady-state kinetics of P450 2W1-catalyzed oxidation. The data set is classed as in vitro ADME. In short, it runs like this: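 Same P450 and NADPH-generating levels as qualitative incubations, in 0.10 M phosphate, pH 7.4. Substrate 0–200 μM, in duplicate, at 37 °C. With 2W1: 10 min (dimethoxyphenyl substrate) or 15 min (aminophenyl substrate); with 1A1: 15 and 25 min respectively. CH2Cl2 quench, benzothiazole internal standard added, extract quantified by HPLC-UV. Km and kcat from nonlinear regression.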

The target of a further data set is T2, P450 2S1 (Homo sapiens, UniProt Q96SQ9).
T2 sequence (Q96SQ9 1-504): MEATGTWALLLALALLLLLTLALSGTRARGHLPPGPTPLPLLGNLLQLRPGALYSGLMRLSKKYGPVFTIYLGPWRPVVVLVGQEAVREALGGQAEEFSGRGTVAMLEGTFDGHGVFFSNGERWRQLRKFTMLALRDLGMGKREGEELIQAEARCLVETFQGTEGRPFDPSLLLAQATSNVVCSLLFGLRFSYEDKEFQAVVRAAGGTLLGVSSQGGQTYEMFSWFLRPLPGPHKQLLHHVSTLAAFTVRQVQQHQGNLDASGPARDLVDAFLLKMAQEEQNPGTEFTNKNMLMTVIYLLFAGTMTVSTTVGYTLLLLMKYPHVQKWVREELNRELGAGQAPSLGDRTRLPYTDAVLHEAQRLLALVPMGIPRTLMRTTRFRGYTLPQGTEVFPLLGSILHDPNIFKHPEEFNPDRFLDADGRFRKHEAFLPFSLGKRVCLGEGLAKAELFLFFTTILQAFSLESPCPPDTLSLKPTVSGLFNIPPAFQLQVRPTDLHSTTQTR
Briefly: Preliminary incubation with P450 2S1, products by HPLC-UV. The data set is classed as in vitro ADME. As to conditions: recombinant human P450 2S1. In short, it runs like this: as §1

The next data set concerns the target T3, P450 1A1 (Homo sapiens, UniProt P04798).
T3 sequence (P04798 1-512): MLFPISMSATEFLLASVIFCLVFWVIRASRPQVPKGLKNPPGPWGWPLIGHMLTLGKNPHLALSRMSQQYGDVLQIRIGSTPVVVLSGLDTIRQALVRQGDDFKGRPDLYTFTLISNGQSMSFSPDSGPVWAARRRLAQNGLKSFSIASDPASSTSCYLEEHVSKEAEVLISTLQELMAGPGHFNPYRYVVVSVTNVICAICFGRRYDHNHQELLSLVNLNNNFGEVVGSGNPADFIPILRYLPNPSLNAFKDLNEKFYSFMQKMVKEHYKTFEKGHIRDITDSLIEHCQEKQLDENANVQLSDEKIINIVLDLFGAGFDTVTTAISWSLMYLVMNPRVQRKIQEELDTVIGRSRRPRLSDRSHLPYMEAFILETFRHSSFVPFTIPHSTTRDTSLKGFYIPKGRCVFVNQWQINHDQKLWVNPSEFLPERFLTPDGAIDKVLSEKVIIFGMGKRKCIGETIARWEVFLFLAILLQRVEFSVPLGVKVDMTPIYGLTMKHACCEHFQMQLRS
Put plainly: Steady-state kinetics of P450 1A1-catalyzed oxidation. The format is in vitro ADME. The conditions noted are these: oxidation of 5F 203 to form 8a.

The next data set concerns dGuo. Briefly: dGuo adduct formation with synthetic 10. As to conditions: after Ac2O activation, 37 °C under argon 2 h, LC-MS m/z 524.
Data set [4] can be described thus: Solubility in organic solvents. The data set is classed as physicochemical. The conditions noted are these: in CHCl3 and CH3OH.
The test system of data set [5] is colon, lung, and breast cancer cell lines. As to conditions: ref [19]; cited from earlier work.
Substrate in data set [6]: Cc1cc(-c2nc3cc(F)ccc3s2)ccc1N
Briefly: Steady-state kinetics of P450 1A1-catalyzed oxidation. As to conditions: pH 7.4, 37.0 °C. The format is in vitro ADME, human.

Substrate in data set [7]: COc1ccc(-c2nc3cc(F)ccc3s2)cc1OC
Described as above. The format is in vitro ADME, human. As to conditions: other: P450 1A1, substrate GW 610, product 4c; pH 7.4; 37.0 °C.

Setting [8] is: other: P450 1A1, substrate 5F 203, product 8a.
The mark [9] stands for this setting: other: P450 1A1, substrate 5F 203, product 8b.

For the molecule `Cc1cc(-c2nc3cc(F)ccc3s2)ccc1N` [5F 203, 2-(4-Amino-3-methylphenyl)-5-fluorobenzothiazole], the GI50 in the data set with MDA 468 cells, in the data set with MCF-7 cells and in the data set on IGROV-1 cells was < 1 nM throughout. Besides, in data set [1], the GSH conjugate formation result is on record as “detected”. The “product formation on incubation with P450 2W1” value on P450 2W1 [2] is recorded as “Products were formed”. Besides, the kcat on P450 2W1 [3] (P450 2W1, substrate 5F 203, product 8a) turned out to be 0.0158 ± 0.0017 s⁻¹; on P450 2W1 [3] (P450 2W1, substrate 5F 203, product 10), 0.00933 ± 0.001 s⁻¹. In addition, the Km at 15 min at P450 2W1 [3] (human, pH 7.4, Km, P450 2W1, substrate 5F 203, product 8a) amounted to 31 ± 11 µM; on P450 2W1 [3] (human, pH 7.4, Km, P450 2W1, substrate 5F 203, product 10), 35 ± 12 µM. For the same molecule, the “product formation on incubation with P450 2S1” value at P450 2S1 is “no products were observed”. In addition, at P450 1A1, the “efficiency of P450 1A1 relative to P450 2W1” value was ~ 2 fold.

In the case of `Cc1cc(-c2nc3cc(F)ccc3s2)ccc1NO` [compound 10, 2-(4-Hydroxylamino-3-methylphenyl)-5-fluorobenzothiazole], the dGuo adduct formation entry in the data set on dGuo is on record as “consistent with a dGuo adduct of compound 10”. For the same molecule, in data set [4], the solubility entry is listed as “very poor”.

Regarding `c1ccc(-c2nc3ccccc3s2)cc1` [2-phenylbenzothiazole, reference compound], on P450 2W1 [2], the “product formation on incubation with P450 2W1” value is reported as “No products were observed”. Also, the “product formation on incubation with P450 2S1” value at P450 2S1 was “No products were observed”.

Take `COc1ccc(-c2nc3cc(F)ccc3s2)cc1OC` [GW 610, 5-Fluoro-2-(3,4-dimethoxyphenyl)-benzothiazole]: the GSH conjugate formation result in [1] was “detected”. For the same molecule, at P450 2W1 [2], the “product formation on incubation with P450 2W1” value is “Products were formed”. In addition, the kcat at P450 2W1 [3] (P450 2W1, substrate GW 610, product 4c) was found to be 0.0633 ± 0.0067 s⁻¹. For the same molecule, the “efficiency of P450 2W1 relative to P450 1A1” value on P450 2W1 [3] (formation of 4c from GW 610) was 5 fold. The Km at 10 min at P450 2W1 [3] (human, pH 7.4, Km, P450 2W1, substrate GW 610, product 4c) turned out to be 22 ± 7 µM. Further, the 50% growth inhibitory concentration (GI50) in [5] is < 0.1 nM. The “product formation on incubation with P450 2S1” value on P450 2S1 is on record as “no products were observed”.

B1: P450 1A1 (Homo sapiens) (protein)
chain: T3 sequence (P04798 1-512)
On to B1, for which, in data set [6] (setting [8]), the Michaelis constant (Km) came out at 32 ± 9 µM, the kcat stood at 0.0283 ± 0.00333 s⁻¹ and the kcat/Km is 900 ± 333 M⁻¹ s⁻¹. For the same molecule, in data set [6] (setting [9]), the Km stood at 29 ± 8 µM, the kcat worked out at 0.0517 ± 0.005 s⁻¹ and the specificity constant (kcat/Km) turned out to be 1830 ± 500 M⁻¹ s⁻¹. For the same molecule, in [7], the Km turned out to be 10 ± 3 µM, the catalytic constant (kcat) was found to be 0.00617 ± 0.0005 s⁻¹ and the kcat/Km worked out at 600 ± 167 M⁻¹ s⁻¹.

By GI50 is commonly meant the concentration at which growth is held to half of that of the control. What is called kcat is the number of substrate molecules converted per active site and unit of time at saturation. What is called Km is the substrate concentration at which the rate is half of its maximum. Broadly, the kcat/Km is the second-order rate constant that governs catalysis at low substrate concentration.

The record behind these values is paper PMC3850770 (Chemical research in toxicology, 2012).
